Measured values gathered from unrelated publications.
In brackets after ≈: the same amount, converted by molar mass.

| SMILES | technique | sample | time | pH | temperature | quantity | result |
| --- | --- | --- | --- | --- | --- | --- | --- |
| Cn1cncc1[C@@](N)(c1ccc(Cl)cc1)c1ccc2c(c1)c(-c1cccc(Cl)c1)cc(=O)n2C | – | FeSSIF | – | pH 5 | 37 °C | solubility | 448 µg/mL (≈ 915 µM) |
| CCNC(=O)c1cnn(-c2ccc(-n3ccc(Cl)c(Cl)c3=O)cc2)c1C(F)(F)F | – | PBS | 24 h | pH 7.4 | – | kinetic solubility | 0.2 µM (≈ 0.089 µg/mL) |
| N#C/C(=C\c1c[nH]nc1-c1cccc(Br)c1)C(=O)O | – | PBS | 24 h | pH 7.4 | – | kinetic solubility | 0.1 µM (≈ 0.0318 µg/mL) |
| CCn1cc(C2CC2)c2c(Cc3ccc(C(F)(F)F)nc3)n(C)nc2c1=O | nephelometry | aqueous buffer | 30 min | pH 6.5 | – | kinetic solubility | 130 to 260 µM (≈ 48.9 to 97.9 µg/mL) |
| O=C(O)c1cn(-c2ccc(-c3ccc(C(=O)N4CCNCC4)cc3)cc2)cc(O)c1=O | – | aqueous buffer | – | pH 7.4 | – | kinetic solubility | 290 µM (≈ 122 µg/mL) |
| Cn1nc2c(=O)n(C3CC3)ccc2c1[C@](C)(O)c1cnc(C(F)(F)F)c(Cl)c1 | nephelometry | aqueous buffer | 30 min | pH 6.5 | – | kinetic solubility | 80 to 160 µM (≈ 33 to 66 µg/mL) |
| CCNCc1cnn(-c2ccc(-n3ccc(Cl)c(Cl)c3=O)cc2)c1C(F)(F)F | – | PBS | 24 h | pH 7.4 | – | kinetic solubility | 144 µM (≈ 62.1 µg/mL) |
| CC1(F)CN(C(=O)Cn2c(=O)c(C(=O)NCc3ccc(Cl)cc3)cc3nccnc32)C1 | – | aqueous buffer | 24 h | pH 7.4 | 37 °C | thermodynamic solubility | 52.6 µM |
| CC[C@@](N)(c1cnc(C(F)(F)F)c(Cl)c1)c1c2ncn(C3CC3)c(=O)c2nn1C | nephelometry | aqueous buffer | 30 min | pH 6.5 | – | kinetic solubility | 80 to 160 µM (≈ 34.1 to 68.3 µg/mL) |
| C[C@H]1COC2=C1C(=O)C(=O)c1c2ccc2c1CCCC2(C)C | – | PBS | 24 h | pH 7.4 | 25 °C | thermodynamic solubility | 18.3 µg/mL |
| CC1(F)CN(C(=O)Cn2c(=O)c(C(=O)NCc3ccc(Cl)cc3)cc3nc(N4CCN(CC(=O)O)C4=O)cnc32)C1 | – | aqueous buffer | 24 h | pH 7.4 | 37 °C | thermodynamic solubility | 5660 µM |
| CCn1cc(C2CC2)c2c(Cc3ccc(C(F)(F)F)c(F)c3)n(C)nc2c1=O | nephelometry | aqueous buffer | 30 min | pH 6.5 | – | kinetic solubility | 16 to 32 µM (≈ 6.29 to 12.6 µg/mL) |
| Cc1cc(C#N)cc(C)c1Oc1nc(Nc2ccc(C#N)cc2)nc(N)c1Br | – | FaSSIF | 24 h | pH 6.5 | – | thermodynamic solubility | 0.52 µg/mL |
| CCn1cc(C2CC2)c2c(Cc3cnc(C(F)(F)F)c(Cl)c3)n(C)nc2c1=O | nephelometry | aqueous buffer | 30 min | pH 6.5 | – | kinetic solubility | 50 to 100 µM (≈ 20.5 to 41.1 µg/mL) |
| CN(C)C(=O)CN1CCN(c2cnc3c(cc(C(=O)NCc4ccc(Cl)cc4)c(=O)n3CC(=O)N3CC(C)(F)C3)n2)C1=O | – | aqueous buffer | 24 h | pH 7.4 | 37 °C | thermodynamic solubility | < 1.56 µM |
